Measurements from ChEMBL document CHEMBL2203243, “Synthesis and biological evaluation of novel benzimidazole derivatives and their binding behavior with bovine serum albumin” (Eur J Med Chem, 2012).
Values after ≈ are worked out from the molar mass of the structure shown.

Legend:
[1] = tested on: Staphylococcus aureus; experiment: Antimicrobial activity against methicillin-resistant Staphylococcus aureus N315 by microbroth dilution method; format: functional
[2] = tested on: Micrococcus luteus; experiment: Antimicrobial activity against Micrococcus luteus ATCC 4698 by microbroth dilution method; format: functional
Method in brief: (§1)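 Two-fold serial broth microdilution in 96-well microtest plates, run against four Gram-positive strains, five Gram-negative strains and two fungi.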

[3] = tested on: Staphylococcus aureus; experiment: Antimicrobial activity against Staphylococcus aureus ATCC 25923 by microbroth dilution method; format: functional; method in brief: as §1
[4] = tested on: Bacillus; experiment: Antimicrobial activity against Bacillus proteus by microbroth dilution method; format: functional; method in brief: as §1
[5] = tested on: Bacillus subtilis; experiment: Antimicrobial activity against Bacillus subtilis by microbroth dilution method; format: functional; method in brief: as §1
[6] = tested on: Shigella dysenteriae; experiment: Antimicrobial activity against Shigella dysenteriae by microbroth dilution method; format: functional
[7] = tested on: Escherichia coli; experiment: Antimicrobial activity against Escherichia coli DH52 by microbroth dilution method; format: functional; method in brief: as §1
[8] = Antimicrobial activity against Eberthella typhosa by microbroth dilution method; format: functional; method in brief: as §1
[9] = tested on: Candida albicans; experiment: Antimicrobial activity against Candida albicans by microbroth dilution method; format: functional; method in brief: as §1
[10] = tested on: Pseudomonas aeruginosa; experiment: Antimicrobial activity against Pseudomonas aeruginosa by microbroth dilution method; format: functional; method in brief: as §1
[11] = tested on: Candida; experiment: Antimicrobial activity against Candida mycoderma by microbroth dilution method; format: functional; method in brief: as §1
[12] = Lipophilicity, log P of the compound by UV-Vis spectrophotometric method based saturation shake flask assay; format: physicochemical; conditions: octanol/water
Method in brief: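 Log P measured by the traditional saturation shake-flask partition, with compound quantified by UV-vis spectrophotometry.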

[13] = tested on: Staphylococcus aureus; experiment: Potency index, ratio of MIC of chloromycin to MIC of compound against methicillin-resistant Staphylococcus aureus N315 by microbroth dilution method; format: functional
[14] = tested on: Pseudomonas aeruginosa; experiment: Potency index, ratio of MIC of chloromycin to MIC of compound against Pseudomonas aeruginosa by microbroth dilution method; format: functional
[15] = target: Albumin (Bos taurus, UniProt P02769); experiment: Binding affinity to BSA at pH 7.4 by UV-vis absorption spectroscopic method; format: ADME; conditions: cattle, isolated protein
[16] = tested on: Candida; experiment: Potency index, ratio of MIC of fluconazole to MIC of compound against Candida mycoderma by microbroth dilution method; format: functional
[17] = tested on: Escherichia coli; experiment: Potency index, ratio of MIC of chloromycin to MIC of compound against Escherichia coli DH52 by microbroth dilution method; format: functional

Sequence of Albumin (P02769 whole entry): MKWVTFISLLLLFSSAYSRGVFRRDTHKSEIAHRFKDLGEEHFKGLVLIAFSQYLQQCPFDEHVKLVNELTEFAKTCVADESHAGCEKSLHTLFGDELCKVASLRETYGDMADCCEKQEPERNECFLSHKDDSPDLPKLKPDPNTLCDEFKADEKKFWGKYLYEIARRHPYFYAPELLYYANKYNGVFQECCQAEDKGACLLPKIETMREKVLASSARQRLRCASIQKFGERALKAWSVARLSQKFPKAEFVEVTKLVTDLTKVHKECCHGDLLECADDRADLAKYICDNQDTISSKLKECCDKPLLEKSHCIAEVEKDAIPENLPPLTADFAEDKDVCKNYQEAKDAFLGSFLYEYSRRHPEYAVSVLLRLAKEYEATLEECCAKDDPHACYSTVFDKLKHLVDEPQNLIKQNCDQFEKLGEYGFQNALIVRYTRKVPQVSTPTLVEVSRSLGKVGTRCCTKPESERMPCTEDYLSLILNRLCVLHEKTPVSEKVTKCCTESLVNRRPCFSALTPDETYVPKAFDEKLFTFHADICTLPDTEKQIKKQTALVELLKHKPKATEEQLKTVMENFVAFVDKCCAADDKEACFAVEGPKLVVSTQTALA

Compound	MIC [1]	MIC [2]	MIC [3]	MIC [4]	MIC [5]	MIC [6]	MIC [7]	MIC [8]	MIC [9]	MIC [10]	MIC [11]	logP [12]	logP ([12]; read-out: logP)	Ratio [13]	Ratio [14]	Activity [15]	Ratio [16]	Ratio [17]
Cc1c(C(=O)NNCc2nc3ccccc3n2Cc2ccc(F)cc2)sc(C(=O)NNCc2nc3ccccc3n2Cc2ccc(F)cc2)c1C.Cl	32 µg/mL	64 µg/mL	256 µg/mL	128 µg/mL	16 µg/mL	8 µg/mL	16 µg/mL	256 µg/mL	64 µg/mL	64 µg/mL	8 µg/mL	–	–	–	–	–	–	–
Cc1c(C(=O)NN)sc(C(=O)NN)c1C	> 512 µg/mL	512 µg/mL (≈ 2240 µM)	> 512 µg/mL	> 512 µg/mL	> 512 µg/mL	512 µg/mL (≈ 2240 µM)	512 µg/mL (≈ 2240 µM)	512 µg/mL (≈ 2240 µM)	512 µg/mL (≈ 2240 µM)	> 512 µg/mL	512 µg/mL (≈ 2240 µM)	-1.41	–	–	–	–	–	–
Cc1c(C(=O)NNCc2nc3ccccc3[nH]2)sc(C(=O)NNCc2nc3ccccc3[nH]2)c1C	> 512 µg/mL	256 µg/mL (≈ 524 µM)	> 512 µg/mL	256 µg/mL (≈ 524 µM)	128 µg/mL (≈ 262 µM)	512 µg/mL (≈ 1050 µM)	512 µg/mL (≈ 1050 µM)	512 µg/mL (≈ 1050 µM)	> 512 µg/mL	> 512 µg/mL	256 µg/mL (≈ 524 µM)	–	1.25	–	–	–	–	–
Cc1c(C(=O)NN)sc(C(=O)NNCc2nc3ccccc3[nH]2)c1C	256 µg/mL (≈ 714 µM)	128 µg/mL (≈ 357 µM)	256 µg/mL (≈ 714 µM)	128 µg/mL (≈ 357 µM)	64 µg/mL (≈ 179 µM)	512 µg/mL (≈ 1430 µM)	512 µg/mL (≈ 1430 µM)	64 µg/mL (≈ 179 µM)	256 µg/mL (≈ 714 µM)	256 µg/mL (≈ 714 µM)	128 µg/mL (≈ 357 µM)	–	0.84	–	–	–	–	–
CCCn1c(CNNC(=O)c2sc(C(=O)NNCc3nc4ccccc4n3CCC)c(C)c2C)nc2ccccc21	32 µg/mL (≈ 55.9 µM)	256 µg/mL (≈ 447 µM)	512 µg/mL (≈ 894 µM)	256 µg/mL (≈ 447 µM)	256 µg/mL (≈ 447 µM)	256 µg/mL (≈ 447 µM)	256 µg/mL (≈ 447 µM)	256 µg/mL (≈ 447 µM)	512 µg/mL (≈ 894 µM)	128 µg/mL (≈ 223 µM)	256 µg/mL (≈ 447 µM)	–	3.7	–	–	–	–	–
CCCCCCn1c(CNNC(=O)c2sc(C(=O)NNCc3nc4ccccc4n3CCCCCC)c(C)c2C)nc2ccccc21	4 µg/mL (≈ 6.09 µM)	64 µg/mL (≈ 97.4 µM)	32 µg/mL (≈ 48.7 µM)	64 µg/mL (≈ 97.4 µM)	32 µg/mL (≈ 48.7 µM)	64 µg/mL (≈ 97.4 µM)	8 µg/mL (≈ 12.2 µM)	64 µg/mL (≈ 97.4 µM)	32 µg/mL (≈ 48.7 µM)	32 µg/mL (≈ 48.7 µM)	32 µg/mL (≈ 48.7 µM)	–	6.62	–	–	–	–	–
CCCCCCCCn1c(CNNC(=O)c2sc(C(=O)NNCc3nc4ccccc4n3CCCCCCCC)c(C)c2C)nc2ccccc21	8 µg/mL (≈ 11.2 µM)	16 µg/mL (≈ 22.4 µM)	32 µg/mL (≈ 44.9 µM)	> 512 µg/mL	32 µg/mL (≈ 44.9 µM)	16 µg/mL (≈ 22.4 µM)	32 µg/mL (≈ 44.9 µM)	64 µg/mL (≈ 89.8 µM)	16 µg/mL (≈ 22.4 µM)	16 µg/mL (≈ 22.4 µM)	4 µg/mL (≈ 5.61 µM)	–	8.19	–	–	–	–	–
CCCCCCCCCCn1c(CNNC(=O)c2sc(C(=O)NNCc3nc4ccccc4n3CCCCCCCCCC)c(C)c2C)nc2ccccc21	2 µg/mL (≈ 2.6 µM)	16 µg/mL (≈ 20.8 µM)	2 µg/mL (≈ 2.6 µM)	8 µg/mL (≈ 10.4 µM)	4 µg/mL (≈ 5.2 µM)	8 µg/mL (≈ 10.4 µM)	4 µg/mL (≈ 5.2 µM)	4 µg/mL (≈ 5.2 µM)	4 µg/mL (≈ 5.2 µM)	4 µg/mL (≈ 5.2 µM)	2 µg/mL (≈ 2.6 µM)	ND(Insoluble)	–	8	8	Active	2	8
O=C(N[C@H](CO)[C@H](O)c1ccc([N+](=O)[O-])cc1)C(Cl)Cl [CHLORAMPHENICOL]	16 µg/mL (≈ 49.5 µM)	8 µg/mL (≈ 24.8 µM)	16 µg/mL (≈ 49.5 µM)	32 µg/mL (≈ 99 µM)	32 µg/mL (≈ 99 µM)	32 µg/mL (≈ 99 µM)	32 µg/mL (≈ 99 µM)	32 µg/mL (≈ 99 µM)	–	32 µg/mL (≈ 99 µM)	–	–	–	–	–	–	–	–
OC(Cn1cncn1)(Cn1cncn1)c1ccc(F)cc1F [FLUCONAZOLE]	–	–	–	–	–	–	–	–	1 µg/mL (≈ 3.27 µM)	–	4 µg/mL (≈ 13.1 µM)	–	–	–	–	–	–	–
CCn1cc(C(=O)O)c(=O)c2cc(F)c(N3CCNCC3)cc21 [NORFLOXACIN]	8 µg/mL (≈ 25.1 µM)	2 µg/mL (≈ 6.26 µM)	0.5 µg/mL (≈ 1.57 µM)	8 µg/mL (≈ 25.1 µM)	1 µg/mL (≈ 3.13 µM)	4 µg/mL (≈ 12.5 µM)	16 µg/mL (≈ 50.1 µM)	4 µg/mL (≈ 12.5 µM)	–	16 µg/mL (≈ 50.1 µM)	–	–	–	–	–	–	–	–
